Measured values taken from the array DNA melting data of Ke et al. (doi:10.1101/2024.01.08.574731).

Columns and labels:
[1] = melting temperature; fluorescence melt of hairpins on a sequencing array, two-state fit, raised by 9.35 °C to match UV melts; conditions: sodium 0.088 M
Summary of the method: (§1)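 Melting temperature and folding enthalpy were derived from bootstrapped two-state fits. The fitted temperatures were raised by 9.35 °C to agree with UV melts, and four replicates were combined by inverse variance. The underlying data were Cy3 fluorescence images of library hairpins, with annealed Cy3 and quencher oligos, on a sequenced MiSeq flow cell in 50 mM Na-HEPES pH 8.0, 25 mM NaCl, taken in 2.5 °C steps up to 60 °C, normalised to pre-quench Cy3 and to control constructs.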

[2] = folding enthalpy; higher = less favourable; fluorescence melt of hairpins on a sequencing array, two-state fit; conditions: sodium 0.088 M
Summary of the method: as §1

| Sequence | Tm [1] | folding enthalpy [2] |
| --- | --- | --- |
| GGTTTTGGAAACAAAATC (.(((((....))))).) | 41.5 °C | -33.4 kcal/mol |
| GCCAACGGAAACGCTGGC ((((.((....)).)))) | 52 °C | -40 kcal/mol |
| GCTGCCGAAAGGCGAAGC ((((((....)))..))) | 49 °C | -15.5 kcal/mol |
| GTGATCGAAAGATATCAC ((((((....)))..))) | 34.5 °C | -18 kcal/mol |
| GGTGCATCGAAAGATACC (((..(((....)))))) | 27.9 °C | -10.2 kcal/mol |
| GATCAGATATCTGATC ((((((....)))))) | 50.3 °C | -47.9 kcal/mol |
| GGGCTTGGAAACAGGTCC ((.(.((....)).).)) | 39.7 °C | -27.9 kcal/mol |
| GTGCGAGGAAACCCACAC (((.(.(....).).))) | 24.6 °C | -10.4 kcal/mol |
| GCTAACGGAAACGTTGGC ((.((((....)))).)) | 52.6 °C | -36.1 kcal/mol |
| GACTGCGAAAGCAAGGTC ((((((....)))..))) | 45.1 °C | -15.3 kcal/mol |
| CGCACGGAAACGTGGGCG ((((((....)))..))) | 56.3 °C | -12.8 kcal/mol |
| GAACGCGAAAGCGGCTTC ((((((....)))..))) | 53.3 °C | -14.9 kcal/mol |
| GATCAAGTGATTGATC ((((((....)))))) | 47.3 °C | -32.2 kcal/mol |
| GATCAGGAGTCTGATC ((((((....)))))) | 48.2 °C | -38.7 kcal/mol |
| GCCCTCGAAAGAGAGGGC ((((((....)))..))) | 59.9 °C | -33 kcal/mol |
| GCCACTACGAAAGTAGGC (((..(((....)))))) | 41.5 °C | -13.1 kcal/mol |
| GTGACCGGAAACGGCCAC (((.(((....))).))) | 54.2 °C | -39 kcal/mol |
| GATTAGGGAAACCTAGTC ((.((((....)))).)) | 33.7 °C | -25.4 kcal/mol |
| GTGGTCGGAAACGGCCAC ((((.((....)).)))) | 63.5 °C | -33.7 kcal/mol |
| GGAGGGCCGAAAGGCTCC (((..(((....)))))) | 39.4 °C | -9.45 kcal/mol |
| GTCCTCCGAAAGGAAGAC (((.(((....))).))) | 43.9 °C | -27.5 kcal/mol |
| GATTCCCGAAAGGGGATC (((.(((....))).))) | 57.3 °C | -36.3 kcal/mol |
| GATCCCATCTGGGATC ((((((....)))))) | 62.6 °C | -36.2 kcal/mol |

| Sequence | Tm [1] | folding enthalpy [2] |
| --- | --- | --- |
| GTCCACGAAAGTGGCGAC ((((((....)))..))) | 58.8 °C | -13.4 kcal/mol |
| GATCAAGCGCTTGATC ((((((....)))))) | 55.9 °C | -51.6 kcal/mol |
| GCGTAATCGAAAGATCGC (((..(((....)))))) | 45.6 °C | -25.1 kcal/mol |
| GCCAAAGGAAACTTTGGC (((((((....))))))) | 64 °C | -44.4 kcal/mol |
| GTTGTCGAAAGACAAC ((((((....)))))) | 67.5 °C | -27.7 kcal/mol |
| GATCAGTGACTGATC ((((((...)))))) | 48.7 °C | -26.2 kcal/mol |
| GGAACCGAAAGGTATCC ((((((....))).))) | 40.8 °C | -18.2 kcal/mol |
| GAGCTCGGAAACGAGCCC (.(((((....))))).) | 59.5 °C | -7.56 kcal/mol |
| GCGCAACGAAAGTTCCGC (((.(((....))).))) | 49.3 °C | -30.5 kcal/mol |
| GACCGAGGAAACTCGACC (..((((....))))..) | 26.6 °C | -14.3 kcal/mol |
| GTGATATCGAAAGATCAC (((..(((....)))))) | 37.1 °C | -27.8 kcal/mol |
| GACGAACGAAAGTTGTC (((.(((....)))))) | 44.9 °C | -25.8 kcal/mol |
| GTGAACGAAAGTTCCAC ((((((....))).))) | 39.9 °C | -15.9 kcal/mol |
| GCGTACTGACGC ((((....)))) | 52.4 °C | -21.9 kcal/mol |
| GATCACAATAGTGATC ((((((....)))))) | 60.8 °C | -38.3 kcal/mol |
| GATCGATACTCGATC ((((((...)))))) | 51.3 °C | -41.3 kcal/mol |
| GTCTTAGGAAACTGAGAC ((((.((....)).)))) | 40.9 °C | -30.7 kcal/mol |
| GCTAGAGGAAACTTTAGC ((((.((....)).)))) | 35 °C | -20.8 kcal/mol |
| GGGCACGAAAGTGACCCC ((((((....)))..))) | 68.5 °C | -10.3 kcal/mol |
| GGCGACGAAAGTCTGCC ((((((....))).))) | 59.2 °C | -36.6 kcal/mol |
| GTTCGCCGAAAGGCAAC (((.(((....)))))) | 43.3 °C | -12.5 kcal/mol |
| GCCTCGCGAAAGCAGGGC (((..((....))..))) | 60.8 °C | -20.6 kcal/mol |
| GCTACGGCGAAAGCCAGC (((..(((....)))))) | 42.9 °C | -13.3 kcal/mol |

| Sequence | Tm [1] | folding enthalpy [2] |
| --- | --- | --- |
| GTTATCCGAAAGGAAAC (((.(((....)))))) | 31.5 °C | -14.5 kcal/mol |
| GGCGATGGAAACGTTGCC (((.(.(....).).))) | 44.9 °C | -37.6 kcal/mol |
| GATCGATTGGTCGATC ((((((....)))))) | 53.2 °C | -37.6 kcal/mol |
| GTGTGAGGAAACTCGCAC (((.(((....))).))) | 54.3 °C | -47 kcal/mol |
| GCAGGGCGAAAGCCTAGC ((..(((....)))..)) | 55.2 °C | -18.9 kcal/mol |
| GCGAGTAGTCGC ((((....)))) | 54.3 °C | -19.9 kcal/mol |
| GCCATCGAAAGATGGGC ((((((....))).))) | 63.2 °C | -15.4 kcal/mol |
| GATCACCGAGGTGATC ((((((....)))))) | 63.5 °C | -46.8 kcal/mol |
| GCGCCGGGAAACCGGCAC (.(((((....))))).) | 53.4 °C | -8.63 kcal/mol |
| GCCAGATCGAAAGATGGC (((..(((....)))))) | 48.2 °C | -27.4 kcal/mol |
| GTCTGCGAAAGCATGGAC ((((((....)))..))) | 40.7 °C | -15.7 kcal/mol |
| GGTTGGACGAAAGTCACC (((..(((....)))))) | 34.1 °C | -12.2 kcal/mol |
| GCGCCCTCGAAAGAGCGC (((..(((....)))))) | 54.3 °C | -32 kcal/mol |
| GCATACGAAAGTACGTGC ((((((....)))..))) | 34.4 °C | -18.1 kcal/mol |
| GCGAGCTCTCGC ((((....)))) | 53.1 °C | -30.9 kcal/mol |
| GATTGCGAAAGCAAATC ((((((....))).))) | 50.2 °C | -15.9 kcal/mol |
| GGGAGCGAAAGCTGTCCC ((((((....)))..))) | 45.6 °C | -17.2 kcal/mol |
| GATCCACACCTGGATC ((((((....)))))) | 51 °C | -44.8 kcal/mol |
| GGCCTAGAAATAGGCC ((((((....)))))) | 62.8 °C | -34.9 kcal/mol |
| GCCCCACGAAAGTGAGGC (((.(((....))).))) | 55.8 °C | -37.8 kcal/mol |
| GCCTGGCGAAAGCCGTGC ((..(((....)))..)) | 48.8 °C | -12.9 kcal/mol |
| GGTGGTGCGAAAGCAACC (((..(((....)))))) | 53.3 °C | -15.4 kcal/mol |
| GCGGAGCGAAAGCTTGGC ((..(((....)))..)) | 39.4 °C | -13.5 kcal/mol |
